TRPC4 act = TRPC4 (mouse) channel activation; B-score at 10 µM; AID 2237; 310,000 tested, 0.49% active; HEK293 TRPC4beta/mu-opioid, Fluo4 calcium fluorescence; active compounds read high;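 active means B-score above 5 SD of library B-scores, and initial fluorescence ratio not above library mean plus 5 SD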;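 further: positive B-score marks a calcium rise read as TRPC4 activation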
Target sequence (Q9QUQ5 whole entry, looked up): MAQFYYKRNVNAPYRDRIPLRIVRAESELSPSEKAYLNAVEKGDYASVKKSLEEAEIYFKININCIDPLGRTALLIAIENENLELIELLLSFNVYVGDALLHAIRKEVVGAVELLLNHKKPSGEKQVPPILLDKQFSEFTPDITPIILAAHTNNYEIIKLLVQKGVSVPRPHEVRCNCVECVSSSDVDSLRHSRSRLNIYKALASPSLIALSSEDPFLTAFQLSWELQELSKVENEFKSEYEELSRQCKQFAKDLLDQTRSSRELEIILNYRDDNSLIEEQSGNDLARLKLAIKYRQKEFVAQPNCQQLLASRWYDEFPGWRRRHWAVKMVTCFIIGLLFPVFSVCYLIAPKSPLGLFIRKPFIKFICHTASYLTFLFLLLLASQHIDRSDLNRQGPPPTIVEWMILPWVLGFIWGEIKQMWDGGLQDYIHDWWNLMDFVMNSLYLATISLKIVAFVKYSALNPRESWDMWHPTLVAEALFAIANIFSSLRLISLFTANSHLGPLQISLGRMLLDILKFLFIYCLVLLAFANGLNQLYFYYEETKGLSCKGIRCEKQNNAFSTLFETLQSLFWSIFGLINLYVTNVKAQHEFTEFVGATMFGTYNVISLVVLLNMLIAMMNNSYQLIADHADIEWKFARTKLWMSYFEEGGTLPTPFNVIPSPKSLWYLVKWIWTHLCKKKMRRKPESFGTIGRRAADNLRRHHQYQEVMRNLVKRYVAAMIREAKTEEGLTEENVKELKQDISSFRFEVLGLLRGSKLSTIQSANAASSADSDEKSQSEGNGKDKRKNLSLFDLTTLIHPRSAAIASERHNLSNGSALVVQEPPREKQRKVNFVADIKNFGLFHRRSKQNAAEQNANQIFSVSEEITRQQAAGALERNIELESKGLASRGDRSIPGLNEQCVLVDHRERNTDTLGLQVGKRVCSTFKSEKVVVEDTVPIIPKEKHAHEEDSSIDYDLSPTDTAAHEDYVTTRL
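Assay system: HEK293 stable line with TRPC4beta plus mu-opioid receptor; schedule: 45 min room-temperature Fluo4 loading, 110 s read; technique: kinetic Fluo4 calcium fluorescence; evaluation: integrated baseline-normalised fluorescence ratio, converted to per-well B score; controls: buffer (low) and maximal DAMGO (high)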
TRPC6 inhibitor = inhibitors of mouse TRPC6 channel | B-score at 10 µM | HEK293-TRPC6, membrane potential dye, ACh-evoked depolarization; active compounds read low | 310,000 tested, 1.1% active;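 active means B-score under library mean minus 3 SD, initial fluorescence not abnormally high, positive integrated signal ratio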;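 further: B-score derived from integrated fluorescence ratio over the kinetic read; more negative B-score means stronger inhibition of depolarization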
TRPC4 potent = TRPC4 (mouse) allosteric potentiation; HEK293 TRPC4beta/mu-opioid, DAMGO EC20, Fluo-4 Ca2+ flux; active compounds read high; B-score at 10 µM; 310,000 tested, 0.42% active; Q9QUQ5;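 active means B-score of calcium response area above 5 SD of library B-scores, with initial fluorescence ratio within 5 SD of library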
TRPC4 block = TRPC4 (mouse) channel inhibition; Q9QUQ5; HEK293 TRPC4beta/mu-opioid, DAMGO-evoked Fluo4 calcium flux; active compounds read low; B-score at 10 µM; 300,000 tested, 0.39% active;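 active means B-score over 3 SD under the library average, no early fluorescence shift, positive overall ratio signal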
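System: stable TRPC4beta/mu-opioid receptor HEK293 cells; Dosing: single-point compound dosing; Measured by: Fluo4 Ca2+ flux fluorescence; Read-out basis: per-well B score of integrated baseline-normalized Fluo4 ratio.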
TRPC6 act = mouse TRPC6 channel activation; Q61143; HEK293-TRPC6 membrane potential dye fluorescence; active compounds read high; B-score at 10 µM; 310,000 tested, 0.13% active;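 active means B-score of the integrated fluorescence ratio above library mean plus 3 SD, and starting fluorescence ratio within library mean plus 5 SD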;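 further: higher score means more depolarization so channel activation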
TRPC4 spec 2 = second selectivity test of TRPC6 inhibitors: effect on mouse TRPC4 | AID 2776 | HEK293 TRPC4/MOR, membrane potential dye fluorescence; channel activated by saturating DAMGO dose | 920 tested, 42% active | shares compounds with TRPC6 inhibitor | inhibition, % at 10 µM;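 active means compounds whose fluorescence signal differed from control wells by over 3 SD, either direction, in both duplicate plates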
TRPC4 spec = mouse TRPC4 off-target activity of TRPC6 inhibitors; shares compounds with TRPC6 inhibitor; HEK293 TRPC4/mu-opioid, membrane potential fluorescence; activity change, negative = inhibition, % at 10 µM; 920 tested, 61% active; AID 2777;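 active means rise or fall in signal beyond 3 SD of buffer-only wells in both replicate plates, either sign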;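 further: integrated kinetic ratio of fluorescence range over baseline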
HEK293 MPD ctr 2-1 = parental HEK293 nonspecific activity of TRPC6 inhibitors, second screen; 920 tested, 31% active; parental HEK293 membrane potential dye fluorescence; maximal acetylcholine challenge after compound addition; AID 2779; shares compounds with TRPC6 inhibitor; signal change vs control, % at 10 µM;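 active means membrane potential signal moving either way by over 3 SD of the maximum-effect control, in both duplicate plates, meaning non-specific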
HEK293 MPD ctr-1 = checks TRPC6 inhibitor effects in parental HEK293 cells; shares compounds with TRPC6 inhibitor; 920 tested, 60% active; parental HEK293 membrane potential dye fluorescence; membrane potential signal change, % at 10 µM;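 active means membrane potential signal shifting up or down by more than 3 SD of buffer-only wells, on both duplicate plates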
HEK293 MPD ctr-2 = checks TRPC6 modulator effects in parental HEK293 cells; membrane potential dye fluorescence; 2,400 tested, 51% active; shares compounds with TRPC6 inhibitor; membrane potential signal change, % at 10 µM; AID 488924;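 active means membrane potential signal moves up or down beyond 5 SD from buffer-only wells, on both duplicate plates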
HEK293 MPD ctr 2-2 = second check of TRPC6 modulator effects in parental HEK293 cells; shares compounds with TRPC6 inhibitor; membrane potential dye fluorescence; after compound, maximal acetylcholine stimulation; inhibition, % at 10 µM; 2,400 tested, 14% active; AID 488926;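 active means membrane potential signal drops by more than 5 SD from the mean control signal, in both duplicate plates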
TRPC4/MOR mod = mouse TRPC4 off-target activity of TRPC6 modulators; shares compounds with TRPC6 inhibitor; HEK293 TRPC4/mu-opioid, membrane potential fluorescence; percent change from control (negative = decrease, positive = increase), % at 10 µM; 2,400 tested, 69% active;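 active means membrane potential signal moved up or down beyond 5 SD of buffer control wells, in both duplicate plates, actives on both sides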
TRPC4 ctr inh 2 = mouse TRPC4 off-target activity of TRPC6 modulators, second screen. HEK293 TRPC4/mu-opioid, membrane potential dye fluorescence; stimulated with maximal-effect DAMGO. inhibition, % at 10 µM. 2,400 tested, 55% active. shares compounds with TRPC6 inhibitor;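 active means drop in membrane potential signal beyond 5 SD of the control wells in both duplicate plates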;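 further: TRPC4 counter screen for TRPC6 hits run under conditions tuned for TRPC6 not TRPC4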
TRPC6 block conf = confirmation of mouse TRPC6 inhibitors | inhibition, % at 10 µM | shares compounds with TRPC6 inhibitor | 3,300 tested, 43% active | HEK293-TRPC6, membrane potential dye, ACh-evoked depolarization | AID 488960;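 active means fluorescence ratio falls more than 5 SD below the full-stimulation control mean, in both duplicate runs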;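 further: integrated fluorescence ratio of peak minus minimum over baseline after agonist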
TRPC6 act confirm = confirmation of mouse TRPC6 activators. shares compounds with TRPC6 inhibitor. HEK293-TRPC6 membrane potential dye fluorescence, FDSS. activation, % at 10 µM. 2,800 tested, 11% active. AID 488961;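 active means ratio signal rise beyond 5 SD above unstimulated control wells' mean, seen in both duplicate runs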
A number is an active result; – = inactive; · = no result shown; + = active, no number. An excerpt weighted towards active compounds, which were near 2.3% of everything screened.

SMILES | TRPC4 act | TRPC6 inhibitor | TRPC4 potent | TRPC4 block | TRPC6 act | HEK293 MPD ctr-2 | HEK293 MPD ctr 2-2 | TRPC4/MOR mod | TRPC4 ctr inh 2 | TRPC6 block conf | TRPC6 act confirm | others
CCOC(=O)c1c(CSc2ccc(C)cc2)n(C)c2cc(Br)c(O)c(CN(C)C)c12 | – | -5.9 | – | – | – | – | – | – | 64% | 47% | –
Cc1c(CCOC(=O)C23CC4CC(CC(C4)C2)C3)sc[n+]1Cc1ccccc1 | – | -7.5 | – | – | – | · | · | · | · | 88% | – | TRPC4 spec 2=–;TRPC4 spec=–;HEK293 MPD ctr 2-1=-9.5%;HEK293 MPD ctr-1=–
OCCN1CCN(c2nc(NCc3ccco3)c3ccccc3n2)CC1 | – | -6.01 | – | – | – | -228.5% | – | -38.5% | 57.0% | – | –
OC(CNCC1CCCO1)Cn1c2ccccc2c2ccccc21 (stereo not drawn) | – | -6.5 | – | – | – | 312% | 73% | 36% | 65% | 84% | ·
COc1ccc(C(=O)N/C(=C\c2ccccc2)C(=O)Nc2ccccc2C(=O)O)cc1 | – | – | – | – | – | · | · | · | · | · | ·
COc1cc2nc(NCCCN3CCN(C)CC3)n3nc(-c4ccccc4)nc3c2cc1OC | – | -6.6 | – | – | – | -75% | – | – | 63% | – | –
Cn1c(CNc2nc3ccccc3n2CCN2CCCCC2)nc2ccccc21 | – | -6.5 | – | – | – | – | – | – | 72% | 44% | –
Cc1ccc2nc(N(CCN(C)C)C(=O)c3cc(Cl)sc3Cl)sc2c1 | – | – | – | – | – | · | · | · | · | · | ·
Nc1cc(Cl)nnc1Cl | – | – | – | – | – | · | · | · | · | · | ·
COCCCN(CC(=O)NCc1ccccc1)S(=O)(=O)c1ccc(C)cc1 | – | -6.3 | – | – | – | – | – | – | – | – | –
CC(C)(C)NC(=S)N/N=C\c1ccc(-c2ccc([N+](=O)[O-])cc2)o1 | – | – | 16 | – | 18 | – | – | 51% | – | – | –
COc1cc2ccccc2nn1 | – | – | – | – | – | · | · | · | · | · | ·
O=C(NCCc1ccccc1)C1CCCN1C(=O)Nc1ccc(Cl)cc1 (stereo not drawn) | – | – | – | – | – | · | · | · | · | · | ·
CC(C)c1ccc(NC(=O)CSc2n[nH]c(=O)n2-c2cccnc2)cc1 | – | – | – | – | – | · | · | · | · | · | ·
c1ccc(CCNc2ccnc3cc4ccccc4cc23)cc1 | – | – | – | – | – | · | · | · | · | · | ·
CC(C)(C)NCCOCCOc1ccccc1-c1ccccc1 | – | – | – | – | – | · | · | · | · | · | ·
CCOC(=O)N1CCN(C(=O)c2ccccc2Oc2ccccc2)CC1 | – | -6.1 | – | – | – | 94% | – | 26% | – | 67% | ·
O=C(NCCCn1ccnc1)c1cc2cc([N+](=O)[O-])ccc2oc1=O | – | -5 | – | – | – | -83% | – | -15% | – | – | –
CNC(=O)Cn1c(C)cc(=O)c2cccc(OC)c21 | – | -6.9 | – | – | – | -471% | – | -70% | 41% | 40% | –
CCCc1cc(=O)[nH]c(SCCN2C(=O)c3ccccc3C2=O)n1 | – | – | – | – | – | · | · | · | · | · | ·
Cn1nnnc1SCC(=O)Nc1cc(S(=O)(=O)N2CCCC2)ccc1Cl | – | – | – | – | – | · | · | · | · | · | ·
Nc1ccc(/C=C/C(=O)c2cccs2)cc1 | 92 | – | – | – | 81 | + | + | 291% | 76% | · | 543%
COc1ccc(-n2cc(CNCCc3nc(C)cc(C)n3)c(-c3ccccc3Cl)n2)cc1 | – | – | – | – | – | · | · | · | · | · | ·
COc1ccc2sc(N(CCN(C)C)C(=O)c3cc(Cl)sc3Cl)nc2c1 | – | – | – | – | – | · | · | · | · | · | ·
CCSc1nnc(NC(=O)c2ccccc2C)s1 | – | – | – | – | – | · | · | · | · | · | ·
CC(NC(=O)[C@H](C)NC(=O)[C@@H]1CSC2c3ccccc3C(=O)N21)c1ccccc1 (stereo partly drawn) | – | – | – | – | – | · | · | · | · | · | ·
COc1ccc(S(=O)(=O)N2CCN(c3ccc4nnc(-c5ccc(F)cc5)n4n3)CC2)cc1 | – | -6.8 | – | – | – | · | · | · | · | – | – | TRPC4 spec 2=–;TRPC4 spec=–;HEK293 MPD ctr 2-1=–;HEK293 MPD ctr-1=–

Bioassay records: PubChem, Johns Hopkins Ion Channel Center
